According to ChEMBL document CHEMBL1153967, “Discovery of substituted 4-anilino-2-arylpyrimidines as a new series of apoptosis inducers using a cell- and caspase-based high throughput screening assay. 2. Structure-activity relationships of the 2-aryl group” (Bioorg Med Chem Lett, 2009):
pEC50, pIC50: −log10 of the molar value. Activity calls are given as the source filed them. No cut-off for these calls is given here.

Legend:
T47D [1] = assay: Induction of apoptosis in human T47D cells assessed as caspase activation after 48 hrs by HTS assay; type: functional, cell-based
Summary of the method: (§1)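 Cell-based caspase-3 activation HTS read with a proprietary fluorescent caspase-3 substrate in T47D, HCT116 and SNU398 cells. Compounds applied for 48 h, highest level 10 µM. EC50 reported as mean ± SEM of three or more experiments.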

HCT-116 [2] = assay: Induction of apoptosis in human HCT116 cells assessed as caspase activation after 48 hrs by HTS assay; type: functional, cell-based; conditions: HCT-116, 48 h; summary of the method: as §1
SNU-398 [3] = assay: Induction of apoptosis in human SNU398 cells assessed as caspase activation after 48 hrs by HTS assay; type: functional, cell-based; conditions: SNU-398, 48 h; summary of the method: as §1
T47D [4] = assay: Growth inhibition of human T47D cells after 48 hrs; type: functional
Summary of the method: (§2)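 96-well growth-inhibition (GI50) format, run in parallel in T47D breast, HCT116 colon and SNU398 hepatocellular carcinoma cells.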

HCT-116 [5] = assay: Growth inhibition of human HCT116 cells after 48 hrs; type: functional; conditions: HCT-116, 48 h; summary of the method: as §2
SNU-398 [6] = assay: Growth inhibition of human SNU398 cells after 48 hrs; type: functional; conditions: SNU-398, 48 h; summary of the method: as §2
[7] = Inhibition of tubulin polymerization up to 50 uM
T47D [8] = assay: Induction of apoptosis in human T47D cells assessed as accumulation at subG1 phase at 0.05 uM after 24 hrs by flow cytometry analysis; type: functional
Summary of the method: (§3)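 T47D cells treated at 0.05 µM for 24 h or 48 h at 37 °C alongside untreated controls. Cells stained with propidium iodide and analysed by flow cytometry. Percentages in sub-G1, G1, S and G2/M read from DNA-content histograms.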

T47D [9] = assay: Induction of apoptosis in human T47D cells assessed as accumulation at G1 phase at 0.05 uM after 24 hrs by flow cytometry analysis; type: functional; summary of the method: as §3
T47D [10] = assay: Induction of apoptosis in human T47D cells assessed as accumulation at S phase at 0.05 uM after 24 hrs by flow cytometry analysis; type: functional; summary of the method: as §3
T47D [11] = assay: Induction of apoptosis in human T47D cells assessed as accumulation at G2/M phase at 0.05 uM after 24 hrs by flow cytometry analysis; type: functional; summary of the method: as §3
T47D [12] = assay: Induction of apoptosis in human T47D cells assessed as accumulation at subG1 phase at 0.05 uM after 48 hrs by flow cytometry analysis; type: functional; summary of the method: as §3
T47D [13] = assay: Induction of apoptosis in human T47D cells assessed as accumulation at G1 phase at 0.05 uM after 48 hrs by flow cytometry analysis; type: functional; summary of the method: as §3
T47D [14] = assay: Induction of apoptosis in human T47D cells assessed as accumulation at S phase at 0.05 uM after 48 hrs by flow cytometry analysis; type: functional; summary of the method: as §3
T47D [15] = assay: Induction of apoptosis in human T47D cells assessed as accumulation at G2/M phase at 0.05 uM after 48 hrs by flow cytometry analysis; type: functional; summary of the method: as §3
[16] = Inhibition of tubulin polymerization

Row | Structure (SMILES) | pEC50 (T47D [1]) | pEC50 (HCT-116 [2]) | pEC50 (SNU-398 [3]) | further results
1 | Oc1ccc(Cl)c(Nc2cc(C(F)(F)F)nc(-c3cnccn3)n2)c1 | 6.25 | < 5.00 | < 5.00 | –
2 | COc1ccc(OC)c(Nc2cc(-c3ccccn3)nc(-c3ccccn3)n2)c1 | 6.38 | 6.48 | 6.80 | GI50 (T47D [4]): 240 nM; GI50 (HCT-116 [5]): 130 nM; GI50 (SNU-398 [6]): 410 nM
3 | FC(F)(F)c1cc(Nc2cccc(-c3ccccc3)c2)nc(-c2cccnc2)n1 | < 5.00 | < 5.00 | < 5.00 | –
4 | COc1ccc(Cl)c(Nc2cc(C(F)(F)F)nc(-c3c(Cl)cncc3Cl)n2)c1 | < 5.00 | < 5.00 | < 5.00 | –
5 | Cc1ccc(O)cc1Nc1cc(C(F)(F)F)nc(-c2cccnc2)n1 | 7.06 | < 5.00 | 5.26 | –
6 | COc1cccc(Nc2nc(-c3ccccn3)ncc2OC)c1 | < 5.00 | < 5.00 | < 5.00 | –
7 | Oc1ccc(Cl)c(Nc2cc(C(F)(F)F)nc(-c3cccnc3)n2)c1 | 6.64 | < 5.00 | < 5.00 | –
8 | COc1ccc(Cl)cc1Nc1cc(C(F)(F)F)nc(-c2cccnc2)n1 | 6.44 | 6.21 | 6.36 | –
9 | FC(F)(F)c1cc(Nc2cccc(Cl)c2)nc(-c2cccnc2)n1 | < 5.00 | < 5.00 | < 5.00 | –
10 | COc1ccc(Cl)c(Nc2cc(C)nc(N3CCOCC3)n2)c1 | < 5.00 | < 5.00 | < 5.00 | –
11 | COc1ccc(N2CCCCC2)c(Nc2cc(C(F)(F)F)nc(-c3cccnc3)n2)c1 | < 5.00 | < 5.00 | < 5.00 | –
12 | Cc1ccc(O)cc1Nc1cc(C(F)(F)F)nc(-c2cnccn2)n1 | 6.72 | < 5.00 | < 5.00 | –
13 | COc1ccc(Oc2ccccc2)cc1Nc1cc(C(F)(F)F)nc(-c2cccnc2)n1 | 5.82 | 5.48 | 5.30 | –
14 | COc1cccc(Nc2cc(C(F)(F)F)nc(C3CCCCN3)n2)c1 (stereo not drawn) | < 5.00 | < 5.00 | < 5.00 | –
15 | COc1ccc(OC)c(Nc2nc(-c3ccccn3)ncc2OC)c1 | < 5.00 | < 5.00 | < 5.00 | –
16 | Oc1cccc(Nc2cc(C(F)(F)F)nc(-c3cccnc3)n2)c1 | 6.01 | < 5.00 | < 5.00 | –

The next lines start with results.

Row | pEC50 (T47D [1]) | pEC50 (HCT-116 [2]) | pEC50 (SNU-398 [3]) | Structure (SMILES) | further results
17 | < 5.00 | < 5.00 | < 5.00 | COc1ccc(Nc2cc(C(F)(F)F)nc(-c3cccnc3)n2)cc1 | –
18 | 6.47 | < 5.00 | < 5.00 | COc1cccc(Nc2cc(C(F)(F)F)nc(-c3cccnc3)n2)c1 | GI50 (T47D [4]): 94 nM; GI50 (HCT-116 [5]): > 10000 nM; GI50 (SNU-398 [6]): 6400 nM; Activity [7]: inactive
19 | 7.60 | 6.92 | – | COc1ccc(C)c(Nc2cc(C(F)(F)F)nc(-c3ccncc3)n2)c1 | –
20 | 7.11 | 5.96 | – | Oc1ccc(Cl)c(Nc2cc(C(F)(F)F)nc(-c3ccncc3)n2)c1 | –
21 | 7.32 | 6.39 | 6.55 | COc1ccc(OC)c(Nc2cc(C(F)(F)F)nc(-c3cnccn3)n2)c1 | –
22 | 7.09 | 5.54 | 5.85 | COc1cc(Nc2cc(C(F)(F)F)nc(-c3cccnc3)n2)cc(OC)c1 | GI50 (T47D [4]): 61 nM; GI50 (HCT-116 [5]): 1300 nM; GI50 (SNU-398 [6]): 1000 nM
23 | 5.89 | < 5.00 | < 5.00 | COc1cccc(Nc2cc(C(F)(F)F)nc(-c3ccncc3)n2)c1 | –
24 | 6.85 | 6.03 | 6.09 | COc1ccc(Cl)c(Nc2cc(C(F)(F)F)nc(-c3cccnc3)n2)c1 | –
25 | 6.92 | 6.21 | – | Cc1ccc(C)c(Nc2cc(C(F)(F)F)nc(-c3ccncc3)n2)c1 | –
26 | 7.00 | 6.02 | – | COc1ccc(Cl)c(Nc2cc(C(F)(F)F)nc(-c3ccncc3)n2)c1 | –
27 | 7.47 | 6.62 | – | COc1cc(Nc2cc(C(F)(F)F)nc(-c3ccncc3)n2)cc(OC)c1 | GI50 (T47D [4]): 36 nM; GI50 (HCT-116 [5]): 270 nM; GI50 (SNU-398 [6]): 270 nM
28 | < 5.00 | < 5.00 | < 5.00 | COc1cccc(Nc2cc(C(F)(F)F)nc(-c3ccccc3)n2)c1 | –
29 | 7.12 | 6.80 | – | COc1ccc(C)cc1Nc1cc(C(F)(F)F)nc(-c2ccncc2)n1 | –
30 | 6.17 | 5.51 | – | Oc1cccc(Nc2cc(C(F)(F)F)nc(-c3ccncc3)n2)c1 | –
31 | 6.89 | < 5.00 | < 5.00 | COc1cc(Nc2cc(C(F)(F)F)nc(-c3cnccn3)n2)cc(OC)c1 | –
32 | < 5.00 | < 5.00 | < 5.00 | COc1ccc(Nc2cc(C(F)(F)F)nc(-c3ccncc3)n2)cc1 | –
33 | 7.74 | 6.72 | 6.96 | COc1ccc(OC)c(Nc2cc(C(F)(F)F)nc(-c3ccccn3)n2)c1 | –
34 | 7.32 | 5.70 | – | Cc1ccc(O)cc1Nc1cc(C(F)(F)F)nc(-c2ccncc2)n1 | –
35 | 7.62 | 6.77 | 6.89 | COc1ccc(OC)c(Nc2cc(C(F)(F)F)nc(-c3cccnc3)n2)c1 | GI50 (T47D [4]): 95 nM; GI50 (HCT-116 [5]): 180 nM; GI50 (SNU-398 [6]): 68 nM; Activity (T47D [8]): 7%; Activity (T47D [9]): 32%; Activity (T47D [10]): 6%; Activity (T47D [11]): 53%; Activity (T47D [12]): 19%; Activity (T47D [13]): 31%; Activity (T47D [14]): 7%; Activity (T47D [15]): 43%; pIC50 [16]: 6.30
36 | 7.02 | 6.89 | 6.89 | COc1ccc(C)cc1Nc1cc(C(F)(F)F)nc(-c2cccnc2)n1 | –
37 | 6.44 | 5.22 | 5.43 | COc1cccc(Nc2cc(C(F)(F)F)nc(-c3ccccn3)n2)c1 | –
